# Experimental data pooled from the literature.
# Compare with care: the assays were run in different laboratories.
# Target: Insulin receptor-related protein (INSRR, Homo sapiens, UniProt P14616)
SMILES,test,setting,quantity,result
Cc1nn(C)cc1-c1nc2c(N3CCN(Cc4ccc(Cl)cc4)CC3)c(Cl)cnc2[nH]1,"binding, competition with immobilised ligand",1 µM,remaining binding,100%
C#Cc1n[nH]c2c(-c3cn(C(C)c4ccccn4)c(=O)[nH]c3=O)cc(F)cc12 (centres unmarked),"enzyme activity, inhibitor",1 µM,inhibition,0.7%
COc1cc(Nc2ncc(F)c(Nc3ccc4c(n3)NC(=O)C(C)(C)O4)n2)cc(OC)c1OC,"binding, competition with immobilised ligand",10 µM,inhibition,53%
COc1ncccc1-c1cnn2ccc(N3CCN(C(=O)OC(C)C)CC3)nc12,"binding, competition with immobilised ligand",1 µM,remaining binding,96%
Cn1cc(-c2cc(F)cc(N3CCn4c(cc5c4CCCC5)C3=O)c2CO)cc(Nc2ccc(N3CCN(C4COC4)CC3)cn2)c1=O,"enzyme activity, inhibitor",0.1 µM,inhibition,15%
Nc1ncc(-c2nc(N3CCOCC3)nc(N3CCOCC3)n2)c(C(F)F)n1,"binding, competition with immobilised ligand",10 µM,remaining binding,80%
O=c1[nH]c2ccccc2n1C1CCN(Cc2ccc(-c3[nH]c4cc5ncnc5cc4nc3-c3ccccc3)cc2)CC1,cell-free assay,0.5 µM,remaining signal,101%
Cn1cncc1[C@](O)(COc1ccc(C#N)cc1-c1ccc(OC(F)(F)F)cc1)c1ccc(C#N)cc1,"cell-free assay, competition with immobilised ligand",1 µM,remaining binding,93%
C#Cc1n[nH]c2c(-c3cn([C@@H](C)c4ccccc4)c(=O)[nH]c3=O)cc(F)cc12,"enzyme activity, inhibitor",0.1 µM,inhibition,6.9%
CC(C)(C)c1cc(C=C(C#N)C#N)cc(Br)c1O,"enzyme activity, inhibitor",0.5 µM,remaining activity,103%
Cn1cc(-c2cccc(N3CCc4c(sc5c4CC(C)(C)C5)C3=O)c2CO)cc(Nc2ccncn2)c1=O,"enzyme activity, inhibitor",1 µM,inhibition,2%
